Assay outcomes as filed in PubChem.
MrgX1 antagonist: blocks BAM8-22 activation of human MrgX1 receptor. Q96LB2. MRGX1-HEK293 calcium flux, Fluo-4, BAM8-22 antagonism; active compounds read low. B-score at 10 µM. 310,000 compounds, 1.3% hits;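 active = calcium-response B-score plate-corrected more than 3 library SD below zero, starting fluorescence within 5 deviations, no agonist response on first addition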;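 note: peak minus trough fluorescence over baseline after final BAM8-22 challenge near maximal dose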
Target sequence (Q96LB2 whole entry, looked up): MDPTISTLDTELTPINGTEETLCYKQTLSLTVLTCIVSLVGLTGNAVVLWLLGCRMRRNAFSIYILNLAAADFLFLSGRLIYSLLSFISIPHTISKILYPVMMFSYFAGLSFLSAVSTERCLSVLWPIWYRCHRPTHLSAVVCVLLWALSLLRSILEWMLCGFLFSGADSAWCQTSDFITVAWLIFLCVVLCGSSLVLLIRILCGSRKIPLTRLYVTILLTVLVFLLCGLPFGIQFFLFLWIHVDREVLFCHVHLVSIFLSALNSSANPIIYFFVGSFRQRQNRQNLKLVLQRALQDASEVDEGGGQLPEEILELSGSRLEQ
MrgX1 ag: activates human MrgX1 receptor signaling. MrgX1-HEK293 cells, Fluo-4 calcium fluorescence, agonist mode; active compounds read high. B-score at 10 µM. 310,000 compounds, 0.44% hits. AID 588627;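 active = calcium response B-score plate-corrected fluorescence ratio at least 3 library SD, with starting fluorescence B-score inside 5 SD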
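Material: HEK293 cells stably expressing human MrgX1 receptor | Quantity: 15,000 cells per well | Times: Cells plated overnight, dye loaded 0.5 h 37 °C, 0.5 h room temperature | Measured by: Kinetic Fluo-4 NW fluorescence of intracellular calcium | Control set: Positive and negative controls per plate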
MrgX1 PAM: allosterically activates human MrgX1 receptor signaling. Q96LB2. MrgX1-HEK293, Fluo-4 calcium flux, FDSS; active compounds read high. B-score at 10 µM. 310,000 compounds, 0.63% hits;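 active = plate-corrected calcium response at least 3 library SD above typical, normal starting fluorescence, not activating the receptor alone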;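 note: compound read alongside a low EC10 to EC30 dose of BAM8-22 agonist; peak minus trough fluorescence over baseline measured at the second addition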
RGS4 inh: inhibitors of human RGS4 | 310,000 compounds, 0.45% hits | HEK293 M3R/RGS4 inducible, Fluo-4 calcium flux; active compounds read high; triggered by carbachol at its EC20 | B-score at 10 µM | AID 463165;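 active = B-score, a plate-corrected calcium signal, over three deviations above library mean, with baseline fluorescence within five deviations of library mean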;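 note: RGS4 expression induced by doxycycline in cells with stable M3 receptor; B-score is computed from the integrated fluorescence ratio over baseline after carbachol; higher B-score means a larger calcium signal and so more RGS4 inhibition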
Target sequence (P49798 whole entry, looked up): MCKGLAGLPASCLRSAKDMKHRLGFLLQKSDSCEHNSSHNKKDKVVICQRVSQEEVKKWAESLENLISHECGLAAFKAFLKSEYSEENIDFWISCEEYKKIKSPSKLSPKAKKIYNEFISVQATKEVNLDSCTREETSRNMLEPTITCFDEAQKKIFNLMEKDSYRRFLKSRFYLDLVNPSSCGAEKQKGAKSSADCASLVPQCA
RGS4 act: potentiators or activators of RGS4; HEK293 M3R/inducible RGS4, carbachol calcium flux Fluo4; active compounds read low; B-score at 10 µM; 310,000 compounds, 0.92% hits;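 active = B-score of the integrated calcium signal more than 4 SD below the library mean, with starting fluorescence not abnormally high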;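 note: negative B-score means reduced calcium response which marks RGS4 activation or potentiation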
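test system = HEK293 cells with stable M3R and inducible RGS4 | schedule = recording 10 s baseline at 1 Hz, 100 s post-agonist | technique = Fluo4-AM (2 µM) calcium-flux fluorescence, kinetic read | measure = Agonist-evoked peak-minus-minimum fluorescence over baseline, integrated ratio, B score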
RGS4 act valid: RGS4 activation, validation assay; shares compounds with RGS4 act; AID 602282; 1,100 compounds, 89% hits; HEK293 M3R/RGS4 inducible, carbachol calcium flux Fluo4; inhibition, % at 10 µM;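 active = inhibition above 3 SD of the buffer control wells, cut at about 41% in these data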;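 note: signal is the integrated peak-minus-minimum Fluo4 fluorescence over baseline ratio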
M3R Ca counter: RGS4 activator counter-screen hit in non-induced cells. HEK293 M3R non-induced RGS4, Fluo4 calcium flux; after carbachol challenge at its EC90. inhibition, % at 10 µM. shares compounds with RGS4 act. AID 602283. 1,100 compounds, 82% hits;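 active = inhibition exceeding 3 SD of buffer-only control wells, cut at about 26% in these data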;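 note: percent drop in integrated peak-minus-baseline over baseline Fluo4 ratio after carbachol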
Of the large screens only hits and unclear results are named; the others gave an inactive call (follow-up assays come after a bar, where shown). In the library only some 3.5% were active in any assay of this set; here they are far more common.

CC(=O)NCCC(=O)Nc1ccc(C)c(F)c1	none
COc1cccc(C(=O)NCC2CCN(c3ccc(S(=O)(=O)N4CCOCC4)cc3)CC2)c1	RGS4 act -8.61 | RGS4 act valid 91.5 | M3R Ca counter 58.3
CN(C)CCCNC(=O)N1c2ccccc2Sc2ccccc21	RGS4 act -11 | RGS4 act valid 92 | M3R Ca counter 91
CCCCN(C(=O)c1c(CC)noc1C)c1c(N)n(CCCC)c(=O)[nH]c1=O	none
O=C(c1ccc2c(c1)OCO2)C1CCCN(Cc2ccccc2OC(F)F)C1 (stereo unspecified)	RGS4 act -7.7 | RGS4 act valid 72 | M3R Ca counter 30
COc1ccc(N/C(=C(/C(Cl)=C(Cl)Cl)[N+](=O)[O-])n2nnc3ccccc32)cc1	none
Cc1nc(C)c(-c2nnc(-c3ccccc3Cl)o2)cc1C(=O)NN	none
O=C(NN1C(=O)/C(=C\c2cccnc2)SC1=S)C(c1ccccc1)c1ccccc1	RGS4 act -7.3
O=C(Nc1ccc(C(F)(F)F)cc1)C1CCN(S(=O)(=O)c2ccc(N3CCCC3=O)cc2)CC1	none
CN(C)CCCOC(=O)C1c2ccccc2Oc2ccccc21	RGS4 act -8.5 | RGS4 act valid 92 | M3R Ca counter 91
O=C(NCC1CCN(c2ccc(S(=O)(=O)N3CCOCC3)cc2)CC1)c1cccc(Cl)c1	RGS4 act -8.05 | RGS4 act valid 90.0 | M3R Ca counter 92.3
CC(C)C(O)(C#CCN1CCCCCC1)c1ccccc1 (stereo unspecified)	RGS4 act -11 | RGS4 act valid 94 | M3R Ca counter 87
CC1CCN(S(=O)(=O)c2ccc3c(ccn3CCC(=O)NC(C)C)c2)CC1	RGS4 act -7.9 | RGS4 act valid inactive | M3R Ca counter inactive
CC1CC(C)(C)N(C(=O)CSc2ccc(-c3ccc(F)cc3)nn2)c2ccccc21 (stereo unspecified)	RGS4 act -13 | RGS4 act valid 94 | M3R Ca counter 72
CCC(=O)N(CCO)Cc1cc2ccc(C)c(C)c2[nH]c1=O	none
CN(C)c1ccc(-c2sc(Nc3ccccc3)n[n+]2-c2ccc(F)cc2)cc1	MrgX1 ag 47
CCCOc1ccc(OCCN2CCCC(C)C2)cc1 (stereo unspecified)	RGS4 act -9.8 | RGS4 act valid 92 | M3R Ca counter 50
Brc1cccc(OCCCN2CCCCCC2)c1	RGS4 act -8.5 | RGS4 act valid 76 | M3R Ca counter 84
COc1cc(-c2cc(C(=O)N(C)Cc3ccccc3)c3ccccc3n2)cc(OC)c1OC	none
O=C(CCS(=O)(=O)c1ccccc1)NC1CCCCC1	none
O=C1Nc2ccc(S(=O)(=O)N3CCCC3)c3cccc1c23	none
Cc1ccc(S(=O)(=O)CCC(=O)N2CCN(c3ccc(Cl)cc3)CC2)cc1	none
O=C(Nc1ccccc1C(=O)O)c1cccc(S(=O)(=O)Nc2ccc(Br)cc2)c1	none
COc1ccc(-c2c(C#N)c(N)nc3sc(C(=O)c4ccccc4)c(N)c23)cc1	none
COC(=O)CSc1nc(SCc2ccccc2Cl)nc2c1CCCC2	RGS4 act -8 | RGS4 act valid 48 | M3R Ca counter 84
Cc1ccccc1CN1C(=O)/C(=C\c2ccc(C(=O)NCCN3CCOCC3)cc2)Sc2ccccc21	RGS4 act -12.1 | RGS4 act valid 90.5 | M3R Ca counter 81.3
CCc1ccc(C2c3[nH]c4ccccc4c3CCN2C(=O)c2cc[n+]([O-])cc2)cc1 (stereo unspecified)	none
CCN(CC)CCC(O)(c1ccccc1)C1CCCCC1 (stereo unspecified)	RGS4 act -9.3 | RGS4 act valid 92 | M3R Ca counter 92
COC(=O)c1ccsc1NC(=O)CN1C(=O)CCC1=O	none
Cc1cc(C(=O)COc2ccccc2[N+](=O)[O-])c(C)n1C1CC1	none
c1ccc2c(c1)[nH]c1c(N3CCC4(CC3)OCCO4)ncnc12	none
COc1ccc(CN(C(=O)c2cc3ccccc3oc2=O)C2CCS(=O)(=O)C2)cc1 (stereo unspecified)	none
Cc1ccnc(Nc2nc(-c3ccc(F)cc3)cs2)c1	RGS4 act -8.8 | RGS4 act valid 92 | M3R Ca counter 74
